# From paper PMC10723041 (Science (New York, N.Y.), 2021)
# Read-outs that look alike come from different tables or passages of the source.
# Assays:
# S. aureus CSE (SaCSE) = S. aureus CSE (SaCSE) (Staphylococcus aureus, UniProt X5E0F1); experiment: H2S production enzymatic assay, SaCSE; format: biochemical; conditions: for inhibition of bCSEs (SaCSE): at considerably higher concentrations than for hCSE
# [1] = target: P. aeruginosa CSE (PaCSE) (Pseudomonas aeruginosa, UniProt Q9I6A0); experiment: H2S production enzymatic assay, PaCSE; format: biochemical; conditions: for inhibition of bCSEs (PaCSE): at considerably higher concentrations than for hCSE
# persisters = experiment: Persister assay with H2S donor; format: cell-based
# P. aeruginosa PA14 [2] = experiment: P. aeruginosa intranasal lung infection model; format: in vivo, Swiss Webster mice; conditions: for lung bacterial burden, single agent: NL1 or Gm administered separately, lungs collected 5h after infection
# [3] = Chronic exposure in animal model; format: in vivo; conditions: stringent animal model
# [4] = test system: different types of human cells; experiment: Toxicity to human cells; format: cell-based; conditions: various assays
# [5] = test system: P. aeruginosa PA14 and PAO1; experiment: Antibiotic potentiation; format: cell-based
# P. aeruginosa PA14 [6] = experiment: Pyocyanin redox state in stationary phase culture; format: cell-based; conditions: well-aerated PA14; NL1 180 µM for 18 h
# Procedure, shortened: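 Stationary-phase P. aeruginosa PA14 cultures (OD600 ~1.5) were well aerated and treated with test compound at 180 µM for 18 h. Pyocyanin redox state was judged visually by culture colour: blue/green for oxidized, light yellow for reduced. Comparators were untreated wt and a cbs/cse(−) mutant.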
# S. aureus USA300 = experiment: Persister viability under antibiotic challenge; format: cell-based; conditions: wt cells, ciprofloxacin 10 µg/ml challenge
# S. aureus Newman = experiment: S. aureus sepsis; format: in vivo, Swiss Webster mice; conditions: NL1 or Gm alone
# P. aeruginosa PA14 [7] = experiment: Persister viability under antibiotic challenge; format: cell-based; conditions: wt cells, ciprofloxacin 10 µg/ml challenge
# Procedure, shortened: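 Exponentially growing P. aeruginosa PA14 cultures were challenged with ciprofloxacin at 10 µg/ml. The viable cell fraction was followed over time as a killing curve, and the curve tail was taken as the persister population. Data are mean ± SE, n=3.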
# SaCSE = SaCSE (Staphylococcus aureus, UniProt X5E0F1); experiment: Microscale Thermophoresis; format: binding
# [8] = test system: S. aureus RN4220 (MSSA) and USA300 (MRSA); experiment: Antibiotic potentiation; format: cell-based
# SaCSE H339A mutant = target: T1, SaCSE H339A mutant (Staphylococcus aureus, UniProt X5E0F1, H339A); experiment: H2S generating activity of SaCSE H339A mutant; format: biochemical, S. aureus; conditions: for IC50: read-out: IC50 for SaCSE H339A mutant, mean ± SE, n=2
# T1 sequence (X5E0F1 1-380 H339A): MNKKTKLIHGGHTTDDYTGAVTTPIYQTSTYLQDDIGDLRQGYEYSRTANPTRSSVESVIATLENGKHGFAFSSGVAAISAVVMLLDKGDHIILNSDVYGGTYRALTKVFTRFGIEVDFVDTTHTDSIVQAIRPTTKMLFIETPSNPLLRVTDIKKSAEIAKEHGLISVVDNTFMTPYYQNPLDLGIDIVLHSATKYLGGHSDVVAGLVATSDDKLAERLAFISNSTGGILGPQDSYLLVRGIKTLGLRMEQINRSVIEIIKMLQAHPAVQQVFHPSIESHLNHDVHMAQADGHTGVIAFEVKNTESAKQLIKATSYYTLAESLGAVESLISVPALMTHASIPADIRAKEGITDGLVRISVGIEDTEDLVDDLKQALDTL
# [9] = to approximately the same extent as genetic inactivation of bCSE
molecule,measurement,setting,value
"NO [HA, hydroxylamine]",inhibition of bCSEs (SaCSE),S. aureus CSE (SaCSE),capable of inhibiting bCSEs
same,inhibition of bCSEs (PaCSE),[1],capable of inhibiting bCSEs
"C=CCSSSCC=C [DATS, diallyl trisulfide]",effect of H2S donor on anti-persister effect of NL1,persisters,prevented the anti-persister effect of NL1
O=C(O)CNC(=O)Cn1ccc2ccc(Br)cc21 [NL1],"lung bacterial burden, combination with Gm","P. aeruginosa PA14 [2]; NL1 60 mg/kg together with Gm 2 mg/kg subcutaneous, 30 min after infection, lungs 5h after infection",markedly decreased
same,"lung bacterial burden, single agent",P. aeruginosa PA14 [2],did not change significantly
same,adverse effects of chronic exposure,[3],No adverse effects
same,aqueous solubility relative to NL3,Aqueous solubility,higher aqueous solubility than NL3
same,non-toxic concentration in human cells,[4],at least 25 × of its minimal potentiator concentration
same,sensitization of bCSE-deficient P. aeruginosa PA14 to Gm,[5]; cse mutant,failed to sensitize
same,sensitization of wild type P. aeruginosa PA14 to Gm,[5]; [9],enhanced the killing effect of Gm
same,culture coloration (pyocyanin redox state),P. aeruginosa PA14 [6],green-blue coloration characteristic of the oxidized pyocyanin
same,"effect on persisters, S. aureus USA300",S. aureus USA300,eliminated approximately the same amount of persisters as did genetic inactivation of cse/cbs
same,"survival, single agent",S. aureus Newman,neither NL1 nor Gm alone increased survival
same,"effect on persisters, P. aeruginosa PA14",P. aeruginosa PA14 [7],eliminated approximately the same amount of persisters as did genetic inactivation of cse/cbs
same,Kd,SaCSE,~400 nM
same,sensitization of bCSE-deficient S. aureus RN4220 to Gm,[8]; cse mutant,failed to sensitize
same,sensitization of wild type S. aureus RN4220 to Gm,[8]; [9],enhanced the killing effect of Gm
"NCCO/C=C/[C@H](N)C(=O)O [AVG, L-aminoethoxyvinylglycine]",inhibition of bCSEs (SaCSE),S. aureus CSE (SaCSE),capable of inhibiting bCSEs
same,inhibition of bCSEs (PaCSE),[1],capable of inhibiting bCSEs
Cc1oc(Cn2ccc3ccc(Br)cc32)cc1C(=O)O [NL2],reduction of inhibition in H339A mutant versus wt SaCSE,SaCSE H339A mutant,~ 70 fold
same,IC50,SaCSE H339A mutant,154000 ± 94800 nM
same,aqueous solubility relative to NL3,Aqueous solubility,higher aqueous solubility than NL3
O=C(O)CNC(=O)Cn1c(C(F)(F)F)cc2ccc(Br)cc21 [NL1F3],IC50,S. aureus CSE (SaCSE),> 200000 nM
same,apparent KD for SaCSE (MST),SaCSE,failed
"NOCC(=O)O [AOAA, aminooxyacetic acid]",inhibition of bCSEs (SaCSE),S. aureus CSE (SaCSE),capable of inhibiting bCSEs
same,inhibition of bCSEs (PaCSE),[1],capable of inhibiting bCSEs
"gentamycin [Gm, reference compound]","lung bacterial burden, single agent",P. aeruginosa PA14 [2],did not change significantly
same,"survival, single agent",S. aureus Newman,neither NL1 nor Gm alone increased survival
O=C(O)c1cc(Cn2ccc3ccc(-c4cc5cccc(Cl)c5s4)cc32)[nH]n1 [NL3],IC50,SaCSE H339A mutant,1700 ± 100 nM
same,IC50,"S. aureus CSE (SaCSE); read-out: IC50 for SaCSE, L-cysteine at 100 μM",700 nM
same,IC50,"[1]; read-out: IC50 for PaCSE, L-cysteine at 100 μM",1200 nM
"[Na+].[SH-] [NaHS, reference compound]","effect of exogenous sulfide on Gm potentiation by NL1, P. aeruginosa PA14",[5],largely suppressed Gm potentiation
same,"effect of exogenous sulfide on Gm potentiation by NL1, S. aureus RN4220",[8],largely suppressed Gm potentiation
